From ChEMBL document CHEMBL1132294, “Derivatives of the new ring system indolo[1,2-c]benzo[1,2,3]triazine with potent antitumor and antimicrobial activity” (J Med Chem, 1999)
Converted amounts (≈) assume the structure as drawn.

Legend:
KB [1] = experiment: Antiproliferative activity against drug-resistant tumor cell line KBCamp.; type: functional, cell-based; conditions: Homo sapiens
Method in brief: (§1)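 Solid-tumour and KB lines: exponentially growing cells seeded at 5×10⁴ cells/mL, allowed to adhere 16 h, then serial drug dilutions added. Viability by MTT after 4 days. Growth expressed as % of untreated controls, 50% inhibitory concentration by linear regression. Untreated cells undergo at least three rounds of multiplication.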

KB [2] = experiment: Antiproliferative activity against drug-resistant tumor cell line KBV20C.; type: functional, cell-based; conditions: Homo sapiens; method in brief: as §1
KB [3] = experiment: Antiproliferative activity against drug-resistant tumor cell line KBwt.; type: functional, cell-based; conditions: Homo sapiens; method in brief: as §1
KB [4] = experiment: Antiproliferative activity against drug-resistant tumor cell line KB7D.; type: functional, cell-based; conditions: Homo sapiens; method in brief: as §1
KB [5] = experiment: Antiproliferative activity against drug-resistant tumor cell line KBMDR.; type: functional, cell-based; conditions: Homo sapiens; method in brief: as §1
MT4 = experiment: Antitumor activity was evaluated against leukemia cell line MT-4(human CD4+ T cells expressing the TAT gene of HTLV-1).; type: functional, cell-based
Method in brief: (§2)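 Exponentially growing leukemia/lymphoma cells resuspended at 1×10⁵ cells/mL in RPMI with serial drug dilutions. Viability by MTT after 4 days at 37 °C. Concentration giving 50% growth inhibition versus untreated controls found by linear regression. Mean of at least three experiments.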

Homo sapiens [6] = organism: Homo sapiens; experiment: In vitro Antiproliferative activity against peripheral blood lymphocytes (PBL) after stimulating PBL with PHA and then resuspending in IL-2-containing medium in the presence of compound.; type: functional
Method in brief: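 PBL from HIV-negative donors, isolated on Ficoll-Hypaque and rested overnight. Stimulated with PHA 2.5 μg/mL for 24 h, diluted to 1×10⁵ cells/mL in medium with PHA, IL-2 50 U/mL and compound. Viable cells counted after 6 days. Mean ±SD of three experiments.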

Lymphoblastoid cell = experiment: Cytotoxicity was evaluated against lymphoblastoid cell line.; type: functional; conditions: Homo sapiens
Candida albicans = experiment: Antimycotic activity against Candida albicans was evaluated as minimum inhibitory concentration of compound at which no macroscopic signs of fungal growth were detected; type: functional
Method in brief: (§3)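 Yeast inocula from 30 h Sabouraud dextrose broth cultures at 37 °C, diluted to 5×10³ cells/mL. Dermatophyte inocula from 5-day cultures, homogenized and diluted to 0.05 OD₅₉₀/mL. Inocula added to medium with serial dilutions, incubated at 37 °C, read visually at 2 days (yeast) or 3 days (dermatophytes). Mean of at least three experiments.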

5637 = experiment: Antitumor activity was evaluated against human bladder carcinoma cell line 5637.; type: functional, cell-based; method in brief: as §1
MOLT-4 = experiment: Antitumor activity was evaluated against leukemia cell line MOLT-4(human acute T lymphoblastic leukemia); type: functional, cell-based; method in brief: as §2
Trichophyton benhamiae = experiment: Antimycotic activity against Trichophyton mentagrophytes was evaluated. MIC was defined as compound concentration at which no macroscopic signs of fungal growth were detected.; type: functional, Arthroderma benhamiae; method in brief: as §3
ACHN = experiment: Antitumor activity was evaluated against human renal adenocarcinoma cell line ACHN.; type: functional, cell-based; method in brief: as §1
HT-29 = experiment: Antitumor activity was evaluated against human colon adenocarcinoma cell line HT-29.; type: functional, cell-based; method in brief: as §1
L1210 = experiment: Antitumor activity was evaluated against leukemia cell line L1210 (mouse leukemia).; type: functional, cell-based; method in brief: as §2
CCRF-SB = experiment: Antitumor activity was evaluated against leukemia cell line CCRF-SB(human acute B lymphoblastic leukemia).; type: functional, cell-based; method in brief: as §2
IMR-32 = experiment: Antitumor activity was evaluated against human neuroblastoma cell line IMR-32.; type: functional, cell-based; method in brief: as §1
Aspergillus fumigatus = experiment: Antimycotic activity against Aspergillus fumigatus was evaluated as compound minimum inhibitory concentration at which no macroscopic signs of fungal growth were detected.; type: functional
Candida tropicalis = experiment: Antimycotic activity against Candida paratropicalis was evaluated. MIC was defined as compound concentration at which no macroscopic signs of fungal growth were detected.; type: functional; method in brief: as §3
Cryptococcus neoformans = experiment: Antimycotic activity against Cryptococcus neoformans was evaluated. MIC was defined as compound concentration at which no macroscopic signs of fungal growth were detected.; type: functional; method in brief: as §3
WIL2-NS = experiment: Antitumor activity was evaluated against lymphoma cell line Wil2-NS (human splenic B lymphoblastoid cells).; type: functional, cell-based; method in brief: as §2
Candida parapsilosis = experiment: Antimycotic activity against Candida parapsilosis was evaluated as compound concentration at which no macroscopic signs of fungal growth were detected; type: functional; conditions: Lodderomyces parapsilosis; method in brief: as §3
Homo sapiens [7] = organism: Homo sapiens; experiment: In vitro Antiproliferative activity against peripheral blood lymphocytes (PBL) by treating PBL with compound for 3 days, then stimulating with PHA and then resuspending in compound free medium.; type: functional; conditions: 72 h
Method in brief: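 Resting donor PBL held at 1×10⁶ cells/mL and treated with compound for up to 3 days, then washed. Stimulated with PHA for 24 h, diluted to 1×10⁵ cells/mL in drug-free medium with PHA and IL-2. Viability read after 6 days at 37 °C. Mean ±SD of three experiments.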

CHO-K1 = experiment: Antitumor activity was evaluated against Chinese hamster ovary carcinoma cell line CHO-K1.; type: functional, cell-based; conditions: Cricetulus griseus; method in brief: as §1
[8] = test system: Mycolicibacterium smegmatis; experiment: Antibacterial activity was evaluated against Mycobacterium smegmatis; type: functional
Method in brief: (§4)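 Mycobacterial suspension (turbidity of 1 McFarland standard, 10⁸ CFU/mL) added to Middlebrook 7H9 with 0.5% glycerol, 10% OADC and serial compound dilutions. Incubated at 37 °C, 1 day for M. smegmatis and M. fortuitum, 9 days for MAC. Viable mycobacteria counted by MTT. MIC given as mean of at least three separate experiments.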

[9] = test system: Mycobacterium tuberculosis; experiment: Antibacterial activity was evaluated against Mycobacterium tuberculosis (ATCC); type: functional
Method in brief: (§5)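 Broth microdilution in Middlebrook 7H9 with 0.5% glycerol and 10% OADC, containing serial concentrations of compound (diluted in medium from a DMSO solution). Plates were incubated 9 days at 37 °C, and viable bacteria were read by MTT. MIC is the mean of at least three separate experiments.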

Salmonella = experiment: Antibacterial activity was evaluated against salmonella.; type: functional
Method in brief: (§6)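 Recent clinical isolates grown in nutrient broth, pH 7.2, inoculum 10³ bacterial cells/tube, with serial compound dilutions. […] Mean of at least three separate experiments.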

Streptococcus = experiment: Antibacterial activity was evaluated against streptococcus.; type: functional; method in brief: as §6
Staphylococcus = experiment: Antibacterial activity was evaluated against staphylococcus; type: functional; method in brief: as §6
[10] = test system: Mycobacterium tuberculosis; experiment: Antibacterial activity was evaluated against Mycobacterium tuberculosis (clinical isolate 1104); type: functional; method in brief: as §5
Mycobacterium = experiment: Antibacterial activity was evaluated against MAC (Mycobacterium Avium Complex ); type: functional; method in brief: as §4
Shigella = experiment: Antibacterial activity was evaluated against shigella.; type: functional; method in brief: as §6
[11] = test system: Mycolicibacterium fortuitum; experiment: Antibacterial activity was evaluated against Mycobacterium fortuitum.; type: functional; method in brief: as §4

Row | SMILES | IC50 (KB [1]) | IC50 (KB [2]) | IC50 (KB [3]) | IC50 (KB [4]) | IC50 (KB [5]) | MIC (Candida albicans) | MIC (Trichophyton benhamiae) | MIC (Candida tropicalis) | MIC (Cryptococcus neoformans) | MIC (Candida parapsilosis) | further results
1 | CC[C@@]1(O)C(=O)OCc2c1cc1n(c2=O)Cc2cc3ccccc3nc2-1 [CAMPTOTHECIN] | 1040 nM | 30 nM | 40 nM | 35 nM | 70 nM |  |  |  |  |  | 
2 | COc1cccc2c1C(=O)c1c(O)c3c(c(O)c1C2=O)C[C@@](O)(C(=O)CO)C[C@@H]3O[C@H]1C[C@H](N)[C@H](O)[C@H](C)O1 [DOXORUBICIN] |  |  |  |  |  | > 2.5 µM | > 2.5 µM | > 2.5 µM | > 2.5 µM | > 2.5 µM | IC50 (MT4): 20 nM; CC50 (Homo sapiens [6]): 40 nM; CC50 (Lymphoblastoid cell): 60 nM; IC50 5637: 20 nM; IC50 (MOLT-4): 30 nM; IC50 (ACHN): 400 nM; IC50 (HT-29): 50 nM; IC50 (L1210): 230 nM; IC50 (CCRF-SB): 10 nM; IC50 (IMR-32): 10 nM; MIC (Aspergillus fumigatus): > 2.5 µM; IC50 (WIL2-NS): 20 nM; CC50 (Homo sapiens [7]): 90 nM; IC50 (CHO-K1): 400 nM
3 | COc1cc([C@@H]2c3cc4c(cc3[C@@H](O[C@@H]3O[C@@H]5CO[C@@H](C)O[C@H]5[C@H](O)[C@H]3O)[C@H]3COC(=O)[C@H]23)OCO4)cc(OC)c1O [ETOPOSIDE] | 1300 nM | > 50000 nM | 1450 nM | > 50000 nM | 26200 nM |  |  |  |  |  | 
4 | Clc1ccc(COC(Cn2ccnc2)c2ccc(Cl)cc2Cl)c(Cl)c1 (stereo not drawn) [MICONAZOLE] |  |  |  |  |  | 7.5 µM (≈ 3.12 µg/mL) | 0.9 µM (≈ 0.375 µg/mL) | 0.9 µM (≈ 0.375 µg/mL) | 0.9 µM (≈ 0.375 µg/mL) | 7.5 µM (≈ 3.12 µg/mL) | 
5 | CN[C@@H]1[C@H](O[C@H]2[C@H](O[C@H]3[C@H](O)[C@@H](O)[C@H](N=C(N)N)[C@@H](O)[C@@H]3N=C(N)N)O[C@@H](C)[C@]2(O)C=O)O[C@@H](CO)[C@H](O)[C@H]1O [STREPTOMYCIN] |  |  |  |  |  |  |  |  |  |  | MIC [8]: 5 µM (≈ 2.91 µg/mL); MIC [9]: 5.4 µM (≈ 3.14 µg/mL); MIC (Salmonella): 8.6 µM (≈ 5 µg/mL); MIC (Streptococcus): 2.1 µM (≈ 1.22 µg/mL); MIC (Staphylococcus): 4.2 µM (≈ 2.44 µg/mL); MIC [10]: 2.9 µM (≈ 1.69 µg/mL); MIC (Mycobacterium): 7.4 µM (≈ 4.3 µg/mL); MIC (Shigella): 2.1 µM (≈ 1.22 µg/mL); MIC [11]: 4 µM (≈ 2.33 µg/mL)
6 | CC[C@]1(O)C[C@H]2CN(CCc3c([nH]c4ccccc34)[C@@](C(=O)OC)(c3cc4c(cc3OC)N(C=O)[C@H]3[C@@](O)(C(=O)OC)[C@H](OC(C)=O)[C@]5(CC)C=CCN6CC[C@]43[C@@H]65)C2)C1 [VINCRISTINE] | 5 nM | 50 nM | 1 nM | 35 nM | 350 nM |  |  |  |  |  | 
